This is an account of results in ChEMBL document CHEMBL4765238, “Structure-Based Discovery and Optimization of Benzo[ d]isoxazole Derivatives as Potent and Selective BET Inhibitors for Potential Treatment of Castration-Resistant Prostate Cancer (CRPC)” (J Med Chem, 2018).

The target in experiment [1] is T1, Bromodomain-containing protein 4 (Homo sapiens, UniProt O60885). Description: Binding affinity to human recombinant His6-tagged BRD4 bromodomain 1 (N44 to E168 residues) expressed in Escherichia coli BL21 (DE3) cells assessed as change in entropy incubated for 1 hr by isothermal titration calorimetry.
The target in experiment [2] is Bromodomain testis-specific protein (Homo sapiens) (UniProt Q58F21). Description: Binding affinity to human recombinant His6-tagged BRDT bromodomain 1 (N21 to E137 residues) expressed in Escherichia coli BL21 (DE3) cells assessed as change in melting temperature at 200 uM incubated for 30 mins by SYPRO orange dye based thermal shift assay. A digest of the protocol:
(§1)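 Thermal shift assay measuring change in melting temperature of each isolated bromodomain module in the presence of compound versus without.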

Experiment [3] deals with T1, Bromodomain-containing protein 4. The experiment in a line: Inhibition of HYSGRGK(Ac)GGK(Ac)GLGK(Ac)GGAK(Ac)RHRK(Biotin)-OH binding to recombinant human His6-tagged BRD4 bromodomain 1 (N44 to E168 residues) expressed in Escherichia coli BL21 (DE3) cells measured after 2 hrs by Alphascreen assay. (In general: Bead proximity is the source of the signal in Alpha formats.)

Experiment [4] has the same target. The experiment in a line: Binding affinity to human recombinant His6-tagged BRD4 bromodomain 1 (N44 to E168 residues) expressed in Escherichia coli BL21 (DE3) cells assessed as change in enthalpy incubated for 1 hr by isothermal titration calorimetry. A general note: Isothermal titration calorimetry measures the heat released or taken up as one component is titrated into another.

Experiment [5] concerns the target Histone acetyltransferase p300 (Homo sapiens) (UniProt Q09472). Description: Binding affinity to human recombinant His6-tagged EP300 (A1040 to G1161 residues) expressed in Escherichia coli BL21 (DE3) cells assessed as change in melting temperature at 200 uM incubated for 30 mins by SYPRO orange dye based thermal shift assay. A digest of the protocol: as §1
Another experiment has as its system VCaP. Description: Antiproliferative activity against AR-positive human VCaP cells assessed as reduction in cell viability incubated for 144 hrs by cell-titer glo assay. Format: functional, cell-based. The procedure, abridged: (§2)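 Prostate cancer cells treated across a concentration range; viability read by CellTiter-Glo luminescence; experiments in triplicate; IC50 derived from the dose–response curves.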

In experiment [6] the target is T2, Bromodomain-containing protein 1 (Homo sapiens) (UniProt O95696).
T2 sequence (whole entry): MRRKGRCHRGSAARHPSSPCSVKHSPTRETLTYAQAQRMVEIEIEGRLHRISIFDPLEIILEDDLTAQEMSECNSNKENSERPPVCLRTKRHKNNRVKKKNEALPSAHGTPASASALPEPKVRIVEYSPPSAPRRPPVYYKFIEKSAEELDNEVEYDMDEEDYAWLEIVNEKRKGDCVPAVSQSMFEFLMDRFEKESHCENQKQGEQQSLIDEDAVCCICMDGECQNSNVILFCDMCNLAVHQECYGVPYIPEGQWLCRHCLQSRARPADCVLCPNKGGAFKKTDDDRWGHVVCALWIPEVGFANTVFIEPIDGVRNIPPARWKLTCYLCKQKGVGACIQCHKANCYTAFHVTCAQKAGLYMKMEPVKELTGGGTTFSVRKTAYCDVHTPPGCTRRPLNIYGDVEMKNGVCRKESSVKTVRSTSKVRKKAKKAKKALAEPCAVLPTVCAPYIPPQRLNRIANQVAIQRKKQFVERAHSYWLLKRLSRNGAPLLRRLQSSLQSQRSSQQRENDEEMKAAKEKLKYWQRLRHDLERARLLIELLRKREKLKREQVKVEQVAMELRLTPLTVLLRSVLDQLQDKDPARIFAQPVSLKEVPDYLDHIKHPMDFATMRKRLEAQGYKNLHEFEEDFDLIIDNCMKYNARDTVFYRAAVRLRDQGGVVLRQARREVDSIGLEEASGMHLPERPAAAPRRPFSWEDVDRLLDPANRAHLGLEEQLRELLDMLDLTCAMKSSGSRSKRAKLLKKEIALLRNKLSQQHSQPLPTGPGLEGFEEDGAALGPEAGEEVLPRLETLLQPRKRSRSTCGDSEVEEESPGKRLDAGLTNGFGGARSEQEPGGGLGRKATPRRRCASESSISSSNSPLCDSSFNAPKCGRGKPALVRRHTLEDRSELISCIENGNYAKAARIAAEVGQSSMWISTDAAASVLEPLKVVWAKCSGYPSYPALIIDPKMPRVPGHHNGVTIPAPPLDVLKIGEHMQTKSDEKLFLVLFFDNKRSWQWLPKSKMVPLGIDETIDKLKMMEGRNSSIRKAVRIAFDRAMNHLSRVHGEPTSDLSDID
The experiment in a line: Binding affinity to human recombinant His6-tagged BRD1 (E556 to A688 residues) expressed in Escherichia coli BL21 (DE3) cells assessed as change in melting temperature at 200 uM incubated for 30 mins by SYPRO orange dye based thermal shift assay. A digest of the protocol: as §1

Experiment [7] concerns the target T1, Bromodomain-containing protein 4. The experiment in a line: Binding affinity to human recombinant His6-tagged BRD4 bromodomain 1 (N44 to E168 residues) expressed in Escherichia coli BL21 (DE3) cells assessed as change in melting temperature at 200 uM incubated for 30 mins by SYPRO orange dye based thermal shift assay. The procedure, abridged:
as §1

Experiment [8] has as its target Bromodomain adjacent to zinc finger domain protein 2B (Homo sapiens) (UniProt Q9UIF8). Description: Binding affinity to human recombinant His6-tagged BAZ2B (S1858 to S1972 residues) expressed in Escherichia coli BL21 (DE3) cells assessed as change in melting temperature at 200 uM incubated for 30 mins by SYPRO orange dye based thermal shift assay. The procedure, abridged:
as §1

The next experiment deals with LNCaP C4-2B. The experiment in a line: Antiproliferative activity against AR-positive human C4-2B cells assessed as reduction in cell viability incubated for 96 hrs by cell-titer glo assay. In kind it is functional, cell-based. A digest of the protocol:
as §2

Experiment [9] addresses T1, Bromodomain-containing protein 4. The experiment in a line: Binding affinity to human recombinant His6-tagged BRD4 bromodomain 1 (N44 to E168 residues) expressed in Escherichia coli BL21 (DE3) cells assessed as dissociation constant incubated for 1 hr by isothermal titration calorimetry.

For orientation: ΔTm means the change in melting temperature against a reference sample. For orientation: IC50 means the concentration that gives 50% inhibition. What is called Kd is the constant that tells how readily two partners part at equilibrium.

Histone acetyltransferase p300 (Homo sapiens), sequence (Q09472 whole entry, the tested form may be a part): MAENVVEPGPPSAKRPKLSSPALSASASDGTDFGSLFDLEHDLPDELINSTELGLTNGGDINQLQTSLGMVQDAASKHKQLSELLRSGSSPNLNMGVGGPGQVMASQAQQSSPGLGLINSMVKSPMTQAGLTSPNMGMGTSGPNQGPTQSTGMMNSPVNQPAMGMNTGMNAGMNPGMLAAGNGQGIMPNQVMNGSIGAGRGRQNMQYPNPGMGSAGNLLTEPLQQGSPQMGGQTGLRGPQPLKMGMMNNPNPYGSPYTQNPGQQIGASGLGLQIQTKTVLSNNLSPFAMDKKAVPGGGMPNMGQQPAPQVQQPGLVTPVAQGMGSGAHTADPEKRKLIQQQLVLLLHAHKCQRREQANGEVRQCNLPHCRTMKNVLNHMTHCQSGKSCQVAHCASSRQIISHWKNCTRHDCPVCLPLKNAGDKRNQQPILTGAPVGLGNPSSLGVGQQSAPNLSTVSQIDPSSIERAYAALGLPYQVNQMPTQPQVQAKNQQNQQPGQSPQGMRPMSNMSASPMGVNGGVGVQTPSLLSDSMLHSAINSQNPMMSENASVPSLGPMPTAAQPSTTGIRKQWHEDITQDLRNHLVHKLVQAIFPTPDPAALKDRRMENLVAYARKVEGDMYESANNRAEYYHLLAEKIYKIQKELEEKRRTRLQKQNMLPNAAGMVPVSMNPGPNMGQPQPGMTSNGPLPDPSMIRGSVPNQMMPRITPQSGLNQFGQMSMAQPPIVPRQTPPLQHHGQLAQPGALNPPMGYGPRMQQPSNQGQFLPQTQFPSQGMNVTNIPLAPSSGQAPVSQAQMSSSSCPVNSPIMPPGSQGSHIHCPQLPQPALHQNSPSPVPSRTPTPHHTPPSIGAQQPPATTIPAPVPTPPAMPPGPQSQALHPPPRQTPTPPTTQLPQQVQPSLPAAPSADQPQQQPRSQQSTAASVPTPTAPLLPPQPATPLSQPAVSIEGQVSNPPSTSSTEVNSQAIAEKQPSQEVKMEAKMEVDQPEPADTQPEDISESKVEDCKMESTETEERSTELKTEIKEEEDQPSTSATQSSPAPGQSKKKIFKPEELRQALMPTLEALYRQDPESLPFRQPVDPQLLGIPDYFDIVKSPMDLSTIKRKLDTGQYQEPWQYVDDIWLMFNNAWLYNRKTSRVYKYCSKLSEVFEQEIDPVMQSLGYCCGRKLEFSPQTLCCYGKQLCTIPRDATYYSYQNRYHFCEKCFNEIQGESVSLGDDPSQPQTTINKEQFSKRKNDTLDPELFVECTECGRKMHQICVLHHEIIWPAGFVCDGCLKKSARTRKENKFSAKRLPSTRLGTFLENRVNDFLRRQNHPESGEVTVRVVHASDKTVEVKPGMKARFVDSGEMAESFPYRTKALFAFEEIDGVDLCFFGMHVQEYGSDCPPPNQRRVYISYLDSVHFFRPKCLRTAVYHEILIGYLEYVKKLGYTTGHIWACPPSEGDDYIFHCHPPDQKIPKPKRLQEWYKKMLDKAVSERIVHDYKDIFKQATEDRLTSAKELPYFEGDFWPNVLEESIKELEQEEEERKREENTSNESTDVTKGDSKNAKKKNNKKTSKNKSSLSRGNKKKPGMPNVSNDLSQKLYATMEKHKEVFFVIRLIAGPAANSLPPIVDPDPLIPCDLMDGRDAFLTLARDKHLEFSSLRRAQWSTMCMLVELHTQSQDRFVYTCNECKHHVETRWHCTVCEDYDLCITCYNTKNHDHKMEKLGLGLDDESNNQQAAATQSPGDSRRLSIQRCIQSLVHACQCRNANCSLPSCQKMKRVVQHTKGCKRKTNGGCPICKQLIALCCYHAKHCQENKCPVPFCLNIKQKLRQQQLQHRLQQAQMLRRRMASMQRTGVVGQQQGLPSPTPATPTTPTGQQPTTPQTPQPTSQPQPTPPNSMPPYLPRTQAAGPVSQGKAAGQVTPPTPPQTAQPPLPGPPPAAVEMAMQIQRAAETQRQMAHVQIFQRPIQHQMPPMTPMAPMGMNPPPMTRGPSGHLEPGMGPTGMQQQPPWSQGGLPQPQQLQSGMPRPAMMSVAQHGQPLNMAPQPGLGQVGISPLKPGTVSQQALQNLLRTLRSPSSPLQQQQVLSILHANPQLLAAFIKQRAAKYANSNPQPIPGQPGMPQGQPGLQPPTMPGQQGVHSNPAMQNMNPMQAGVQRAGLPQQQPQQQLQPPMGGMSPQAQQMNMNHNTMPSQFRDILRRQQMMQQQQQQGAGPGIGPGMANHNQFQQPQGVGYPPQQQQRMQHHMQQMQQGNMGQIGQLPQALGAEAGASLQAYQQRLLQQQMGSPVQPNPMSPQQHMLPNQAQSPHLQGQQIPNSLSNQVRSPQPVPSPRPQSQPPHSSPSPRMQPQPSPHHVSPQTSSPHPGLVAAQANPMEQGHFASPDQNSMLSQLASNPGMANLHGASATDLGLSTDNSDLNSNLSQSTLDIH
Bromodomain adjacent to zinc finger domain protein 2B (Homo sapiens), sequence (Q9UIF8 whole entry, the tested form may be a part): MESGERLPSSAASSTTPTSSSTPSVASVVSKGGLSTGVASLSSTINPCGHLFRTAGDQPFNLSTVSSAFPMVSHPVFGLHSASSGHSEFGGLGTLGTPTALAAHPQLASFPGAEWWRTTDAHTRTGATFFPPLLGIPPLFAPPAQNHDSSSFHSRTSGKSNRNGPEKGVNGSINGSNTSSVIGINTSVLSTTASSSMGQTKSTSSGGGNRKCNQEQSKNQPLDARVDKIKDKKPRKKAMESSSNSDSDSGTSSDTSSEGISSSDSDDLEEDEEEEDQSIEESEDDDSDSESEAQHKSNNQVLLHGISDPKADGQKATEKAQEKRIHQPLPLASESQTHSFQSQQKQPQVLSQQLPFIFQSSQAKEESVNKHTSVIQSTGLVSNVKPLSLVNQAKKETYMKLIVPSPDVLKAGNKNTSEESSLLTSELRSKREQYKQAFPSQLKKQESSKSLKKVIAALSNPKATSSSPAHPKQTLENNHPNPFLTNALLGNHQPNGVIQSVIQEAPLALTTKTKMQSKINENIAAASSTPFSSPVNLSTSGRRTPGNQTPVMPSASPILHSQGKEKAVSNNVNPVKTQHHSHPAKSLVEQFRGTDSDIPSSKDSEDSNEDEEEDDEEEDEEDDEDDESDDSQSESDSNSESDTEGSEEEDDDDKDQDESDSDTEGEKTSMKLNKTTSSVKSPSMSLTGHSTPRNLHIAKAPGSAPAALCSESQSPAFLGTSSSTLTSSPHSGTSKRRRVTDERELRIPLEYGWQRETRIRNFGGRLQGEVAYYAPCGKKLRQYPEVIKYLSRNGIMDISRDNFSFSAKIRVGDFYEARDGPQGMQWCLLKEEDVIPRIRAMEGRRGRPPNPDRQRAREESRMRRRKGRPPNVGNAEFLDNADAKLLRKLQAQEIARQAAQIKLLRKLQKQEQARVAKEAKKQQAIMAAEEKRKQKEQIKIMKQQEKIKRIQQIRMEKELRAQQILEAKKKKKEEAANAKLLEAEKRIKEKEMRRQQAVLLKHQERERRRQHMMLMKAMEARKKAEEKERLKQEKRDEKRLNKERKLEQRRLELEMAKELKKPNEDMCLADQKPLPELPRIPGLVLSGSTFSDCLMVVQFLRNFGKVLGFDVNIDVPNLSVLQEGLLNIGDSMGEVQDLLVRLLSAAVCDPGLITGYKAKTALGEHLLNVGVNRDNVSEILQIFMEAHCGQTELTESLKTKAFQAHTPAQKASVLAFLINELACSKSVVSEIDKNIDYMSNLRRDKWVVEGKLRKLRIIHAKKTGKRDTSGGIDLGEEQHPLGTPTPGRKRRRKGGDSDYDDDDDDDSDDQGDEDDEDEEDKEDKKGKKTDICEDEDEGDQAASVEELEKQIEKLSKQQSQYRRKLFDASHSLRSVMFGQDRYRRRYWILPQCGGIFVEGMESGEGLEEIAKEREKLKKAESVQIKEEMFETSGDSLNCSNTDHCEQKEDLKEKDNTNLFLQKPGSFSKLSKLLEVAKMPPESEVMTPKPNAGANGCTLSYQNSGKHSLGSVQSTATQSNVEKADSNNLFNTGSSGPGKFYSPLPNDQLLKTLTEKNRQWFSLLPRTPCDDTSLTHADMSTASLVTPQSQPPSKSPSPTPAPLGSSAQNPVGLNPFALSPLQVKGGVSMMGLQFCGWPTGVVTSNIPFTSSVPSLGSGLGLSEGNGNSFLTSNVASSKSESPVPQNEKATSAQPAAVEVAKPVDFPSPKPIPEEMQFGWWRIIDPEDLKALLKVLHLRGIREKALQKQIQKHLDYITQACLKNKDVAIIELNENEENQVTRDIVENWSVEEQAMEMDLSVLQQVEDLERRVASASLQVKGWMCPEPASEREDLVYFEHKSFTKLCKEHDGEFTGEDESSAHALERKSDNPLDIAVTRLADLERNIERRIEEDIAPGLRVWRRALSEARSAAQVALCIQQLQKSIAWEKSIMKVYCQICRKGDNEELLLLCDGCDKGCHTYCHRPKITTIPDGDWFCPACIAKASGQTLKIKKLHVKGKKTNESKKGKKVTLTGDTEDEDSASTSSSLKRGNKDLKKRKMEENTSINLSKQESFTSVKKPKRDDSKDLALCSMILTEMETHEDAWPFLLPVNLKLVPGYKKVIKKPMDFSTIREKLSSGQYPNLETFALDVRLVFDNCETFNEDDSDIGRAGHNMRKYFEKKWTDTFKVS

Take `CNc1cc2onc(C)c2cc1NS(=O)(=O)c1cc(Br)ccc1OC`: the TdeltaS in experiment [1] was -6 kcal/mol. The thermal shift (ΔTm) in [2] is 5.1 °C; in experiment [5], 2.3 °C; in experiment [6], -0.4 °C; in [7] it was 9.2 °C; in [8], 0.3 °C. Moreover, the figures for the IC50 (in experiment [3]; in the experiment on VCaP; with LNCaP C4-2B) were 150 nM, 3020 nM and 6430 nM, respectively. Moreover, the deltaH in [4] is -15.3 kcal/mol. For the same molecule, the dissociation constant (Kd) in experiment [9] was found to be 164 nM.
Regarding `COc1cc2onc(C)c2cc1NS(=O)(=O)c1cc(Br)ccc1OC`, the TdeltaS in experiment [1] was -2.5 kcal/mol. Moreover, the ΔTm in experiment [2] was 5.6 °C; in experiment [5] it was 2 °C; in experiment [6], -0.1 °C; in [7] it was 9.8 °C; in experiment [8] it was 0 °C. Moreover, the 50% inhibitory concentration (IC50) turned out to be 130 nM in experiment [3], 630 nM with VCaP and 2620 nM in the experiment with LNCaP C4-2B. Moreover, the deltaH in [4] is -12.2 kcal/mol. Further, the Kd in experiment [9] was found to be 82 nM.
For the molecule `Cc1noc2c(Br)cc(-c3nc4ccc(N5CCOCC5)cc4n3CC3CCCCC3)cc12`, in experiment [1], the TdeltaS is -1.4 kcal/mol. Besides, the ΔTm in [2] was 4.2 °C; in [5], -0.3 °C; in experiment [6], 0 °C; in [7], 9.2 °C; in experiment [8], -0.6 °C. In addition, the IC50 came out at 300 nM in experiment [3], 500 nM in the experiment on VCaP and 850 nM in the experiment with LNCaP C4-2B. Also, the deltaH in experiment [4] is -10.7 kcal/mol. The Kd in experiment [9] turned out to be 159 nM.
On to `Cc1noc2ccc(-c3nc4ccc(N5CCOC[C@@H]5C)cc4n3CC3CCCCC3)cc12`, for which the TdeltaS in experiment [1] is -2.2 kcal/mol. For the same molecule, the thermal shift (ΔTm) was 3.6 °C in [2]; 0.3 °C in [5]; 0.3 °C in experiment [6]; 9.9 °C in [7]; -0.6 °C in [8]. For the same molecule, the IC50 worked out at 180 nM in [3], 290 nM in the experiment with VCaP and 840 nM in the experiment on LNCaP C4-2B. The deltaH in experiment [4] was -11.9 kcal/mol. For the same molecule, the dissociation constant Kd in experiment [9] turned out to be 81 nM.
